Measured values pooled from the literature.
Each line is one published result; the experiments were not run side by side.
Target: TRAF2 and NCK-interacting protein kinase (TNIK, Homo sapiens, UniProt Q9UKE5)

CN(C)c1ncnc(-c2ccc3nc(Nc4cc(CN5CCN(C(=O)CC(F)(F)F)CC5)ccn4)[nH]c3c2)c1Cl
remaining binding (cell-free assay; competition with immobilised ligand; 1 µM): 53%

CC(C)(O)[C@H]1CC[C@H](Nc2ccc3ncc(-c4cccc(C(F)(F)F)c4)n3n2)CC1
remaining activity (enzyme activity; inhibitor; 1 µM): 96.9%

CC1(C)NC(=O)c2[nH]c3c(Cl)c(Cl)ccc3c2C1C#N (stereo not drawn)
ΔTm (thermal stability; DSF; 10 µM): 0 °C

CCC(=O)N[C@H]1CC[C@@H](C(=O)N(C)c2ccc(-c3nc4ccccc4o3)cc2)C1
remaining binding (cell-free assay; competition with immobilised ligand; 1 µM): 100%

CCCCNc1ncc2c(-c3ccc(F)cc3)nn(C[C@H]3CC[C@H](N)CC3)c2n1
inhibition (target engagement in cells; inhibitor; chemoproteomics; 20 mM): 62.6%

Cn1c2c(c3ccc(Cl)c(Cl)c31)C(C#N)C(C)(C)NC2=O (stereo not drawn)
ΔTm (thermal stability; DSF; 10 µM): -0.4 °C

O=C(CSc1nc2nccnc2c(=O)n1CCc1ccccc1)Nc1nccs1
inhibition (enzyme activity; inhibitor; 10 µM): -4%

Cn1c2c(c3ccccc31)C(C#N)C(C)(C)NC2=O (stereo not drawn)
ΔTm (thermal stability; DSF; 10 µM): -0.1 °C

CN1CCN(c2cnc3c(C4CCN(C(=O)c5ccc(OC(F)(F)F)cc5N)CC4)ncnc3c2)CC1
remaining binding (cell-free assay; competition with immobilised ligand; 1 µM): 100%

CCN1CCC2(CC1)NC(=O)c1c(c3ccc(Cl)c(Cl)c3n1C)C2C#N (racemic)
ΔTm (thermal stability; DSF; 10 µM): 0 °C

O=C(N[C@H]1CCCCC/C=C\C2C[C@@]2(C(=O)O)NC(=O)[C@@H]2C[C@@H](Oc3ccncc3)CN2C1=O)OC1CCCC1 (stereo partly drawn)
remaining binding (binding; competition with immobilised ligand; 1 µM): 78%

O=C(Nc1cnn(-c2csc(C(=O)NC3COC3)c2)c1)Nc1ccccc1Cl
remaining activity (enzyme activity; inhibitor; 5 µM): 53.2%

Cn1nc(C(=O)NCc2ccc(C(=O)O)cc2)cc1-c1ccc2[nH]ccc2c1
remaining binding (cell-free assay; competition with immobilised ligand; 0.1 µM): 97%

Nc1ncnc2occ(-c3ccc(NC(=O)Nc4cc(C(F)(F)F)ccc4F)cc3)c12
remaining signal (cell-free assay; inhibitor; 20 µM): 6.9%

Cn1cnc(Br)c1C1=CN(c2ncnc3[nH]cnc23)CCS1
inhibition (enzyme activity; inhibitor; radiometric; 2 µM): 88.7%

CCCCN(CCCC)C(=O)CN1C[C@@H](c2cc(OC)c3c(c2)OCO3)[C@H](C(=O)O)[C@H]1CC(C)(C)CCC
remaining binding (cell-free assay; competition with immobilised ligand; 1 µM): 86%

c1ccc(CNc2nc(N3CCOc4ccccc43)nc3c2CCCC3)cc1
inhibition (target engagement in cells; inhibitor; chemoproteomics; 20 mM): -8%

Cn1c2c(c3ccc(Cl)c(Cl)c31)C(C#N)C1(CCCCC1)NC2=O (racemic)
ΔTm (thermal stability; DSF; 10 µM): 0 °C

C=CC(=O)Nc1cc(Nc2nccc(Nc3cc(Cl)c(F)cc3C(C)(C)O)n2)c(OC)cc1N1CC[C@@H](N(C)C)C1
inhibition (enzyme activity; inhibitor; 1 µM): 47%

Cn1c2c(Cl)c(Cl)ccc2c2cc(N)[nH]c(=O)c21
ΔTm (thermal stability; DSF; 10 µM): 0.1 °C

Cc1sc(C(=O)NC2COC2)cc1-n1cc(NC(=O)Nc2c(F)cccc2Cl)cn1
remaining activity (enzyme activity; inhibitor; 10 µM): 94.5%
